{"source": "paper PMC9704493", "about": "(RSC Advances, 2022)", "key": {"[1]": {"tested_on": "MCF-7 breast cancer cells", "experiment": "MTT cell viability assay, MCF-7", "assay_type": "cell-based, human", "details": "for GI50: Homo sapiens, MCF7, 72 h, read-out: GI50 values (M) mean ± SD, MCF-7; for Selectivity indices (SI), MCF-7: MCF-7 versus MRC-5 fibroblasts", "summary_of_the_method": "(§1)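 Cells were seeded at 3 × 10^3 per well and grown for 24 h at 37 °C/5% CO2. A T0 plate was read at dosing and the others after 72 h. MTT (5 mg mL−1 in PBS) was added for 2.5 h, formazan dissolved in DMSO, and absorbance read at 550 nm. GI50 was interpolated, in triplicate. SI compares MRC-5 with cancer-line activity.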"}, "HCT-116 cells [2]": {"tested_on": "HCT-116 cells", "experiment": "Clonogenic assay, HCT-116 colony formation", "assay_type": "cell-based, human", "details": "24 h exposure, second group, printed as HCT-116; for colony formation: 10 μM", "summary_of_the_method": "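HCT-116 cells (RPMI 1640, 10% FBS, 1% glutamine) were seeded at 400 per well in 6-well plates and left to attach for 24 h. They were given test compound at 5 or 10 μM for 24 h, with medium alone as control. Cells were then washed with cold PBS and grown in fresh medium at 37 °C until control colonies reached ≥50 cells. Colonies were methanol-fixed, stained with 0.05% methylene blue and counted. Survival fraction is % of control, from five independent trials (n = 2 each).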"}, "MCF-7 cells [3]": {"tested_on": "MCF-7 cells", "experiment": "Cell count assay, MCF-7", "assay_type": "cell-based", "details": "Homo sapiens, MCF7, 72 h, read-out: growth inhibition, cell count", "summary_of_the_method": "(§2)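 Cancer lines were grown in RPMI 1640 with 10% FBS and 1% glutamine at 37 °C/5% CO2, at ≤30 passages. Cells were seeded at 2 × 10^4 per well in 6-well plates and exposed to test compound at 5 or 10 μM for 72 h. Cells were counted by haemocytometer and expressed as % of control (mean ± SD), from 2 independent experiments in triplicate.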"}, "[4]": {"tested_on": "HCT-116 colorectal carcinoma cells", "experiment": "MTT cell viability assay, HCT-116", "assay_type": "cell-based, human", "details": "for Selectivity indices (SI), HCT-116: HCT-116 versus MRC-5 fibroblasts; for GI50: Homo sapiens, HCT-116, 72 h, read-out: GI50 values (M) mean ± SD, HCT-116", "summary_of_the_method": "as §1"}, "MRC-5 fibroblasts": {"tested_on": "MRC-5 fibroblasts", "experiment": "MTT cell viability assay, MRC-5 normal fibroblasts", "assay_type": "cell-based, human", "details": "for GI50: Homo sapiens, MRC5, 72 h, read-out: GI50 values (M) mean ± SD, MRC-5; for more active against the carcinoma cell lines than MRC-5: selectivity over MRC-5", "summary_of_the_method": "as §1"}, "[5]": {"tested_on": "caspases 3 and 7 in MCF-7 cells", "experiment": "Caspase-3/7 activity assay, MCF-7", "assay_type": "cell-based, human", "details": "MCF-7, 5 and 10 μM, 72 h", "summary_of_the_method": "(§3)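 Cells kept in log growth (passaged twice weekly, 37 °C/5% CO2, ≤30 passages) were seeded at 3 × 10^3 per well in opaque white 96-well plates and allowed 24 h at 37 °C. Test compound was added at 5 and 10 μM from fresh 10 mM DMSO stocks for 72 h. Homogeneous caspase-3/7 reagent was added and mixed at 300–500 rpm for 30 s. After 30 min at room temperature, fluorescence was read at 499 nm and 521 nm. Experiments were run in triplicate and reported as mean ± SD.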"}, "[6]": {"tested_on": "caspases 3 and 7 in HCT-116 cells", "experiment": "Caspase-3/7 activity assay, HCT-116", "assay_type": "cell-based, human", "details": "HCT-116, 5 and 10 μM, 72 h", "summary_of_the_method": "as §3"}, "HCT-116 cells [7]": {"tested_on": "HCT-116 cells", "experiment": "Cell count assay, HCT-116", "assay_type": "cell-based", "details": "Homo sapiens, HCT-116, 72 h, read-out: growth inhibition, cell count", "summary_of_the_method": "as §2"}, "ERK1/2": {"tested_on": "ERK1/2", "experiment": "Preliminary ERK1/2 inhibition experiments"}, "PARP-1 in HCT-116 cells": {"tested_on": "PARP-1 in HCT-116 cells", "experiment": "Western blot of whole and cleaved PARP, HCT-116", "assay_type": "cell-based, human", "details": "HCT-116, 5 and 10 μM, 24 h", "summary_of_the_method": "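HCT-116 cells were seeded at 1–2 × 10^6 per dish, attached for 24 h, then exposed to test compound at 5 or 10 μM for 24 h. Lysate protein was measured by Bradford assay, and 50 μg per sample was run on SDS-PAGE and blotted to nitrocellulose. Blots were probed for PARP-1, with GAPDH as loading control, and quantified by densitometry. Data are mean ± SD of three independent experiments, analysed by ANOVA with Dunnett's test.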"}, "MCF-7 cells [8]": {"tested_on": "MCF-7 cells", "experiment": "Cell cycle assay", "assay_type": "cell-based, human", "details": "24 h; for accumulation of events in G2/M phase: control 11%", "summary_of_the_method": "(§4)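 Cells were seeded in 10 cm dishes at 7 × 10^5 (control, 24 h) or 4 × 10^5 (48 and 72 h) per dish and left 24 h at 37 °C. They were then treated with test compound at 5 or 10 μM for 24 h. Floating and trypsinised cells were pooled, PBS-washed, held in cold hypotonic fluorochrome solution overnight at 4 °C in the dark, and analysed by flow cytometry (three internal repeats).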"}, "HCT-116 cells [9]": {"tested_on": "HCT-116 cells", "experiment": "Cell cycle assay", "assay_type": "cell-based, human", "details": "HCT-116, 5 and 10 μM, 24 h", "summary_of_the_method": "as §4"}}}
{"smiles": "N#Cc1ccc(-c2csc(NN=Cc3c(F)c(F)c(F)c(F)c3F)n2)cc1", "note": "[3a′, 2-(2-((Pentafluorophenyl)methylene)hydrazinyl)-4-(4-cyanophenyl) thiazole]", "values": [{"measurement": "GI50", "setting": "[1]", "value": "1.7e-06 ± 3e-07", "unit": "M"}, {"measurement": "Selectivity indices (SI), MCF-7", "setting": "[1]", "value": 6.8}, {"measurement": "colony formation", "setting": "HCT-116 cells [2]", "value": "completely prevented colony formation"}, {"measurement": "inhibition at 10 µM", "setting": "MCF-7 cells [3]", "value": "90 to 95", "unit": "%"}, {"measurement": "Selectivity indices (SI), HCT-116", "setting": "[4]", "value": 2.8}, {"measurement": "GI50", "setting": "[4]", "value": "4.2e-06 ± 1e-06", "unit": "M"}, {"measurement": "GI50", "setting": "MRC-5 fibroblasts", "value": "1.16e-05 ± 6e-07", "unit": "M"}]}
{"smiles": "N#Cc1ccc(-c2csc(NN=Cc3sccc3Br)n2)cc1", "note": "[3b′, 2-(2-((3-Bromothiophen-2-yl)methylene)hydrazinyl)-4-(4-cyanophenyl) thiazole]", "values": [{"measurement": "GI50", "setting": "[1]", "value": "3.9e-06 ± 5e-07", "unit": "M"}, {"measurement": "Selectivity indices (SI), MCF-7", "setting": "[1]", "value": 5}, {"measurement": "caspase 3 and 7 activation", "setting": "[5]", "value": "Significant dose-dependent caspase activation"}, {"measurement": "caspase 3 and 7 activation", "setting": "[6]", "value": "Significant dose-dependent caspase activation"}, {"measurement": "colony formation", "setting": "HCT-116 cells [2]", "value": "completely prevented colony formation"}, {"measurement": "Selectivity indices (SI), HCT-116", "setting": "[4]", "value": 12.2}, {"measurement": "GI50", "setting": "[4]", "value": "1.6e-06 ± 2e-07", "unit": "M"}, {"measurement": "GI50", "setting": "MRC-5 fibroblasts", "value": "1.95e-05 ± 3e-07", "unit": "M"}, {"measurement": "more active against the carcinoma cell lines than MRC-5", "setting": "MRC-5 fibroblasts", "value": "> 5", "unit": "×"}, {"measurement": "inhibition at 5 µM", "setting": "HCT-116 cells [7]", "value": "50 to 55", "unit": "%"}, {"measurement": "inhibition at 10 µM", "setting": "HCT-116 cells [7]", "value": "90 to 95", "unit": "%"}]}
{"smiles": "Cc1cccc(C=NNc2nc(-c3ccc(C#N)cc3)cs2)c1O", "note": "[Compound 3f, 2-(2-(2-Hydroxy-3-methylbenzylidene) hydrazinyl)-4-(4-cyanophenyl) thiazole]", "values": [{"measurement": "GI50", "setting": "[1]", "value": "1e-06 ± 4e-07", "unit": "M"}, {"measurement": "Selectivity indices (SI), MCF-7", "setting": "[1]", "value": 17.3}, {"measurement": "caspase 3 and 7 activation", "setting": "[5]", "value": "Significant dose-dependent caspase activation"}, {"measurement": "ERK1/2 inhibition", "setting": "ERK1/2", "value": "showed ERK1/2 inhibition"}, {"measurement": "PARP-1 cleavage", "setting": "PARP-1 in HCT-116 cells", "value": "induces concentration-dependent PARP-1 cleavage"}, {"measurement": "whole PARP expression", "setting": "PARP-1 in HCT-116 cells", "value": "down-regulation of whole PARP"}, {"measurement": "caspase 3 and 7 activation", "setting": "[6]", "value": "Significant dose-dependent caspase activation"}, {"measurement": "inhibition of colony formation", "setting": "HCT-116 cells [2]; 5 μM", "value": "completely inhibiting colony formation"}, {"measurement": "colony formation", "setting": "HCT-116 cells [2]", "value": "completely inhibiting colony formation"}, {"measurement": "accumulation of events in G2/M phase", "setting": "MCF-7 cells [8]; MCF-7, 5 μM", "value": 23, "unit": "%"}, {"measurement": "accumulation of events in G2/M phase", "setting": "MCF-7 cells [8]; MCF-7, 10 μM", "value": 28, "unit": "%"}, {"measurement": "pre-G1 cell populations", "setting": "MCF-7 cells [8]; MCF-7, 5 and 10 μM", "value": "negligible"}, {"measurement": "inhibition at 5 µM", "setting": "MCF-7 cells [3]", "value": "55 to 60", "unit": "%"}, {"measurement": "inhibition at 10 µM", "setting": "MCF-7 cells [3]", "value": 100, "unit": "%"}, {"measurement": "Selectivity indices (SI), HCT-116", "setting": "[4]", "value": 10.8}, {"measurement": "GI50", "setting": "[4]", "value": "1.6e-06 ± 1e-07", "unit": "M"}, {"measurement": "GI50", "setting": "MRC-5 fibroblasts", "value": "1.73e-05 ± 7e-07", "unit": "M"}, {"measurement": "SI over MRC-5 fibroblasts", "setting": "MRC-5 fibroblasts; cancer cell line not given", "value": "> 10"}, {"measurement": "more active against the carcinoma cell lines than MRC-5", "setting": "MRC-5 fibroblasts", "value": "> 10", "unit": "×"}, {"measurement": "Pre-G1 events", "setting": "HCT-116 cells [9]", "value": "5–8%"}]}
{"smiles": "N#Cc1ccc(-c2csc(NN=Cc3c(Cl)cccc3Cl)n2)cc1", "note": "[Compound 3n, 2-(2-(2,6-Dichlorobenzylidene)hydrazinyl)-4-(4-cyanophenyl) thiazole]", "values": [{"measurement": "GI50", "setting": "[1]", "value": "2.54e-05 ± 1.6e-06", "unit": "M"}, {"measurement": "Selectivity indices (SI), MCF-7", "setting": "[1]", "value": 0.5}, {"measurement": "Selectivity indices (SI), HCT-116", "setting": "[4]", "value": 11}, {"measurement": "GI50", "setting": "[4]", "value": "1.1e-06 ± 5e-07", "unit": "M"}, {"measurement": "GI50", "setting": "MRC-5 fibroblasts", "value": "1.21e-05 ± 4e-07", "unit": "M"}, {"measurement": "inhibition at 5 µM", "setting": "HCT-116 cells [7]", "value": "50 to 55", "unit": "%"}, {"measurement": "inhibition at 10 µM", "setting": "HCT-116 cells [7]", "value": 100, "unit": "%"}]}
{"smiles": "N#Cc1ccc(-c2csc(NN=Cc3cc(Br)ccc3O)n2)cc1", "note": "[Compound 3h, 2-(2-(5-Bromo-2-hydroxybenzylidene) hydrazinyl)-4-(4-cyanophenyl) thiazole]", "values": [{"measurement": "GI50", "setting": "[1]", "value": "7e-06 ± 3e-07", "unit": "M"}, {"measurement": "Selectivity indices (SI), MCF-7", "setting": "[1]", "value": 2.3}, {"measurement": "inhibition at 10 µM", "setting": "MCF-7 cells [3]", "value": "65 to 70", "unit": "%"}, {"measurement": "Selectivity indices (SI), HCT-116", "setting": "[4]", "value": 3.6}, {"measurement": "GI50", "setting": "[4]", "value": "4.4e-06 ± 3e-07", "unit": "M"}, {"measurement": "GI50", "setting": "MRC-5 fibroblasts", "value": "1.58e-05 ± 2e-07", "unit": "M"}]}
